Test results reported in ChEMBL document CHEMBL1932939, “Synthesis and cytotoxic evaluation of thiourea and N-bis-benzothiazole derivatives: a novel class of cytotoxic agents” (Bioorg Med Chem Lett, 2012).

How the values were obtained:
B16-F10 = experiment: Cytotoxicity against mouse B16F10 cells after 48 hrs by MTT assay; type: functional, cell-based; conditions: B16-F10, 48 h
In short: (§1)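 IC50 is taken as the concentration that gives a 50% drop in cell number relative to control cultures grown without inhibitor. Etoposide serves as the standard positive-control drug.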

U-937 = experiment: Cytotoxicity against human U937 cells after 48 hrs by MTT assay; type: functional, cell-based; in short: as §1
THP-1 [1] = experiment: Cytotoxicity against human THP1 cells after 48 hrs by MTT assay; type: functional, cell-based; conditions: THP-1, 48 h; in short: as §1
THP-1 [2] = experiment: Ratio of IC50 for mouse B16F10 cells to IC50 for human THP1 cells after 48 hrs by MTT assay; type: functional
THP-1 [3] = experiment: Ratio of IC50 for human U937 cells to IC50 for human THP1 cells after 48 hrs by MTT assay; type: functional

## Cc1ccc2nc(NC(=S)Nc3ccc(F)cc3)sc2c1
B16-F10
  IC50: > 50 µM
U-937; Homo sapiens, U-937, 48 h
  IC50: > 50 µM
THP-1 [1]
  IC50: 36.9 µM

## Cc1ccc2nc(NC(=S)Nc3ccccc3)sc2c1
B16-F10
  IC50: > 50 µM
U-937; Homo sapiens, U-937, 48 h
  IC50: > 50 µM
THP-1 [1]
  IC50: > 50 µM

## CCOc1ccc2nc(Nc3nc4ccc(F)cc4s3)sc2c1
B16-F10
  IC50: 33.2 µM
U-937; Homo sapiens, U-937, 48 h
  IC50: 26.6 µM
THP-1 [1]
  IC50: 39 µM

## S=C(Nc1ccccc1)Nc1nc2c(Cl)cccc2s1
B16-F10
  IC50: > 50 µM
U-937; Homo sapiens, U-937, 48 h
  IC50: > 50 µM
THP-1 [1]
  IC50: 31.8 µM

## Clc1ccc2nc(Nc3nc4ccccc4s3)sc2c1
B16-F10
  IC50: > 50 µM
U-937; Homo sapiens, U-937, 48 h
  IC50: > 50 µM
THP-1 [1]
  IC50: 45.4 µM

## COc1cc([C@@H]2c3cc4c(cc3[C@@H](O[C@@H]3O[C@@H]5CO[C@@H](C)O[C@H]5[C@H](O)[C@H]3O)[C@H]3COC(=O)[C@H]23)OCO4)cc(OC)c1O [ETOPOSIDE]
B16-F10
  IC50: 18.7 µM
THP-1 [2]
  Ratio IC50: 9
THP-1 [3]
  Ratio IC50: 9

## CCOc1ccc2nc(NC(=S)Nc3ccc(F)cc3)sc2c1
B16-F10
  IC50: > 50 µM
U-937; Homo sapiens, U-937, 48 h
  IC50: 28.1 µM
THP-1 [1]
  IC50: 39.5 µM

## S=C(Nc1ccccc1)Nc1nc2ccccc2s1
B16-F10
  IC50: > 50 µM
U-937; Homo sapiens, U-937, 48 h
  IC50: > 50 µM
THP-1 [1]
  IC50: 36.5 µM

## Fc1ccc2nc(Nc3nc4ccccc4s3)sc2c1
B16-F10
  IC50: > 50 µM
U-937; Homo sapiens, U-937, 48 h
  IC50: 40.6 µM
U-937; u-937
  IC50: 43.5 µM
THP-1 [1]
  IC50: > 50 µM

## Fc1ccc(NC(=S)Nc2nc3c(Cl)cccc3s2)cc1
B16-F10
  IC50: > 50 µM
U-937; Homo sapiens, U-937, 48 h
  IC50: > 50 µM
THP-1 [1]
  IC50: > 50 µM

## S=C(Nc1ccc(Cl)cc1)Nc1nc2ccccc2s1
B16-F10
  IC50: > 50 µM
U-937; Homo sapiens, U-937, 48 h
  IC50: > 50 µM
THP-1 [1]
  IC50: 39 µM

## Fc1ccc(NC(=S)Nc2nc3ccccc3s2)cc1
B16-F10
  IC50: > 50 µM
U-937; Homo sapiens, U-937, 48 h
  IC50: 32 µM
THP-1 [1]
  IC50: 26.7 µM

## c1ccc2sc(Nc3nc4ccccc4s3)nc2c1
B16-F10
  IC50: > 50 µM
U-937; Homo sapiens, U-937, 48 h
  IC50: 40 µM
THP-1 [1]
  IC50: 28.8 µM

## CCOc1ccc2nc(NC(=S)Nc3ccccc3)sc2c1
B16-F10
  IC50: > 50 µM
U-937; Homo sapiens, U-937, 48 h
  IC50: 37.7 µM
THP-1 [1]
  IC50: 43.8 µM

## Fc1ccc2nc(NC(=S)Nc3ccccc3)sc2c1
B16-F10
  IC50: > 50 µM
U-937; Homo sapiens, U-937, 48 h
  IC50: > 50 µM
THP-1 [1]
  IC50: 46.6 µM

## Fc1ccc2nc(Nc3nc4ccc(Cl)cc4s3)sc2c1
B16-F10
  IC50: 41.9 µM
U-937; Homo sapiens, U-937, 48 h
  IC50: > 50 µM
THP-1 [1]
  IC50: 41 µM

## CCOc1ccc2nc(Nc3nc4ccccc4s3)sc2c1
B16-F10
  IC50: > 50 µM
U-937; Homo sapiens, U-937, 48 h
  IC50: > 50 µM
THP-1 [1]
  IC50: 37.1 µM

## Fc1ccc(NC(=S)Nc2nc3ccc(F)cc3s2)cc1
B16-F10
  IC50: 47.7 µM
U-937; Homo sapiens, U-937, 48 h
  IC50: 16.2 µM
THP-1 [1]
  IC50: 34.6 µM

## Fc1ccc2nc(Nc3nc4c(Cl)cccc4s3)sc2c1
B16-F10
  IC50: > 50 µM
U-937; Homo sapiens, U-937, 48 h
  IC50: > 50 µM
THP-1 [1]
  IC50: 36.2 µM

## Cc1ccc2nc(Nc3nc4ccccc4s3)sc2c1
B16-F10
  IC50: > 50 µM
U-937; Homo sapiens, U-937, 48 h
  IC50: 48.4 µM
THP-1 [1]
  IC50: 34.2 µM

## Fc1ccc2nc(NC(=S)Nc3ccc(Cl)cc3)sc2c1
B16-F10
  IC50: 48.1 µM
U-937; Homo sapiens, U-937, 48 h
  IC50: 18.7 µM
THP-1 [1]
  IC50: 31.2 µM

## Clc1cccc2sc(Nc3nc4ccccc4s3)nc12
B16-F10
  IC50: 29.5 µM
U-937; Homo sapiens, U-937, 48 h
  IC50: > 50 µM
THP-1 [1]
  IC50: > 50 µM

## Fc1ccc2nc(Nc3nc4ccc(F)cc4s3)sc2c1
B16-F10
  IC50: 47.5 µM
U-937; Homo sapiens, U-937, 48 h
  IC50: 27.4 µM
THP-1 [1]
  IC50: 17.5 µM

## Cc1ccc2nc(Nc3nc4ccc(F)cc4s3)sc2c1
B16-F10
  IC50: 29.6 µM
U-937; Homo sapiens, U-937, 48 h
  IC50: > 50 µM
THP-1 [1]
  IC50: > 50 µM
